Results gathered from unrelated publications.
Protocols differ between the studies behind these lines.
Target: Serine/threonine-protein kinase BRSK2 (BRSK2, Homo sapiens, UniProt Q8IWQ3)
One construct used (Q8IWQ3 1-736): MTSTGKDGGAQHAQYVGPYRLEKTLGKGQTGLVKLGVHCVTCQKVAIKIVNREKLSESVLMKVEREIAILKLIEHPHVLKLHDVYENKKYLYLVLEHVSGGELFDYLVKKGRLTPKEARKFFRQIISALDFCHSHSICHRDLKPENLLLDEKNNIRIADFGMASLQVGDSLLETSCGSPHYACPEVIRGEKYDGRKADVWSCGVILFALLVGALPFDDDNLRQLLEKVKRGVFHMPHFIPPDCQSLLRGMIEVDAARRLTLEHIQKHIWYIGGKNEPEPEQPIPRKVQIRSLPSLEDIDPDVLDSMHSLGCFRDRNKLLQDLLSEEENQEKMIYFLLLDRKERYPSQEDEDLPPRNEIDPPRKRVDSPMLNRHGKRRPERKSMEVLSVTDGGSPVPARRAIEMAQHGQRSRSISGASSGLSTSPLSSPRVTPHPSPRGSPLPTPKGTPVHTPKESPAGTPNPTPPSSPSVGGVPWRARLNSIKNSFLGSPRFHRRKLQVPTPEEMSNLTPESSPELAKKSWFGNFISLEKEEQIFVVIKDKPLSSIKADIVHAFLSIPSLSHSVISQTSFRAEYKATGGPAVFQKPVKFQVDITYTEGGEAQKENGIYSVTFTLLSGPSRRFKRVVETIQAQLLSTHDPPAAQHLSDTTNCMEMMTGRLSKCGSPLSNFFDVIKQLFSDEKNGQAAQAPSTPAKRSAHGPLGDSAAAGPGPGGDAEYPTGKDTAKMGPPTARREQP

Compound | read-out | technique | tested at | remaining binding
C[C@H](c1ccnc(Nc2nc3ccc(-c4cc(N(C)C)ncn4)cc3[nH]2)c1)N1CCN(C(=O)CC(F)(F)F)CC1 | cell-free assay | competition with immobilised ligand | 0.1 µM | 100%
CC1CCCN1c1nccc(-c2cnn3ncccc23)n1 (stereo not drawn) | binding | – | 1 µM | 100%
Cc1cnc(Nc2ccc(C(=O)N3CCC(N4CCCC4)CC3)cc2)nc1-c1cc2ccccc2s1 | binding | competition with immobilised ligand | 1 µM | 42%
O=C(Nc1cnc(Oc2ccc(F)cc2)nc1)N1CCc2ncccc2[C@@H]1c1ccc(F)cc1 | cell-free assay | competition with immobilised ligand | 1 µM | 89%
C[C@H]1CCN(c2nccc(-c3cnn4ncccc34)n2)C1 | binding | – | 1 µM | 96%
O=C(c1ccc(Nc2nccc(-c3cc4ccccc4s3)n2)cc1)N1CCC(N2CCCC2)CC1 | binding | competition with immobilised ligand | 1 µM | 91%
FC(F)(F)Oc1cccc(-c2cnc3ccc(-c4ccncc4)nn23)c1 | cell-free assay | competition with immobilised ligand | 5 µM | 80%
C[C@H](c1ccc(F)cc1)N(Cc1cccc(C(=O)O)c1)C(=O)c1cnc2ccccc2c1 | cell-free assay | competition with immobilised ligand | 1 µM | 100%
F[C@@H]1CCN(c2nccc(-c3cnn4ncccc34)n2)C1 | binding | – | 1 µM | 100%
COc1cnc(Nc2cccc(S(N)(=O)=O)c2)nc1N1CCN(c2ccccc2)CC1 | binding | competition with immobilised ligand | 1 µM | 100%
CCCCN(CCCC)C(=O)CN1C[C@H](c2cc(OC)c3c(c2)OCO3)[C@@H](C(=O)O)[C@@H]1CC(C)(C)CCC | cell-free assay | competition with immobilised ligand | 1 µM | 95.6%
COc1ccnn2ncc(-c3ccnc(N(C)C)n3)c12 | binding | – | 1 µM | 76%
O=C(NCC1CCOCC1)c1n[nH]cc1NC(=O)c1c(F)cccc1F | binding | competition with immobilised ligand | 1 µM | 95%
CN(C)c1ncc(F)c(-c2cnn3ncccc23)n1 | binding | – | 1 µM | 100%
COc1ncc2cc3ccccc3nc2c1C#N | cell-free assay | competition with immobilised ligand | 5 µM | 74%
CN(C)c1ncnc(-c2ccc3nc(Nc4cc(CN5CCN(C(=O)CC(F)(F)F)CC5)ccn4)[nH]c3c2)c1Cl | cell-free assay | competition with immobilised ligand | 1 µM | 100%
C[C@@H](c1ccc(-n2cnc3c(N)ncnc32)cc1)N1CCc2nn(C)c(Cc3ccccc3)c2C1=O | binding | competition with immobilised ligand | 0.1 µM | 90%
c1cncc(-c2cccc(Nc3nccc(NC4CCCCC4)n3)c2)c1 | binding | competition with immobilised ligand | 10 µM | 99%
COc1ccc2cc(OCC3(C(=O)O)CN(C(=O)c4ccc(F)cc4)C3)ccc2c1 | cell-free assay | competition with immobilised ligand | 1 µM | 100%
N[C@H]1CCN(c2nccc(-c3cnn4ncccc34)n2)C1 | binding | – | 1 µM | 100%
O=C(c1ccc(Nc2ncc(Cl)c(-c3cc4ccccc4s3)n2)cc1)N1CCC(N2CCCC2)CC1 | binding | competition with immobilised ligand | 1 µM | 53%
